Laboratory results taken from ChEMBL document CHEMBL1145837, “Design and synthesis of 4,6-di-tert-butyl-2,3-dihydro-5-benzofuranols as a novel series of antiatherogenic antioxidants” (J Med Chem, 2003).

Columns and labels:
Oryctolagus cuniculus [1] = assay: Distribution of compound into VLDL lipoprotein fraction of WHHL Rabbit's plasma after oral administration; assay type: ADME, organism-based; conditions: in vivo
Method in brief: (§1)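 WHHL rabbits given test compound orally (250 mg/kg) once daily for 9 days; at 24 h after final dose plasma lipoproteins isolated by Havel procedure, EtOAc-extracted, compound content per mg lipoprotein measured by reverse-phase HPLC. Mean ± range, n = 2.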

[2] = biological target: T1, Seed linoleate 13S-lipoxygenase-1 (Glycine max) (UniProt P08170); assay: Inhibition of LDL oxidation induced by soybean lipoxygenase (SLO) at 5 uM expressed as % control.; assay type: functional
T1 sequence (whole entry): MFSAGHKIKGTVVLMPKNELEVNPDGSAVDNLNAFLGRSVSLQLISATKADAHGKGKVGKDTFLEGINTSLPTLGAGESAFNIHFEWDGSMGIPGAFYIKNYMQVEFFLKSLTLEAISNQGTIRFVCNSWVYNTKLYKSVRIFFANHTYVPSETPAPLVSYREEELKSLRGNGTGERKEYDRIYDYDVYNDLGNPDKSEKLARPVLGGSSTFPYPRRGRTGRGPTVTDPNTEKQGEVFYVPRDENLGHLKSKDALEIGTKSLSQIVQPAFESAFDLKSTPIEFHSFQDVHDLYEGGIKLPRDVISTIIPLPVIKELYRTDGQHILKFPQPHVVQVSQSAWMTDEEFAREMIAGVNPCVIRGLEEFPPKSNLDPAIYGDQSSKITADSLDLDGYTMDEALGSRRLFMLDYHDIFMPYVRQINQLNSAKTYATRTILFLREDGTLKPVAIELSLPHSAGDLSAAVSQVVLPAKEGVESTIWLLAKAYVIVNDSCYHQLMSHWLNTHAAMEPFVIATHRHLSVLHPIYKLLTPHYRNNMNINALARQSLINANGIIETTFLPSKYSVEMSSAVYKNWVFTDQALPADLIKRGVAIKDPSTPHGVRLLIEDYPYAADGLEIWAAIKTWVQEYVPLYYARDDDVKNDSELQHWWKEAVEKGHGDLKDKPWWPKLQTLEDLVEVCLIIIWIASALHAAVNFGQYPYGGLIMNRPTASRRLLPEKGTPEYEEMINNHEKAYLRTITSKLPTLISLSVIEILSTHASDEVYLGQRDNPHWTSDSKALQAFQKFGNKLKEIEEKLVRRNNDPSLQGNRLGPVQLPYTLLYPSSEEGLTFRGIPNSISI
Method in brief: (§2)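 Rabbit LDL (d 1.019–1.063 g/mL, sequential ultracentrifugation) at 200 μg/mL with compound at stated concentration, oxidized by soybean lipoxygenase type-IS or CuSO4 at 37 °C for 24 h in CO2 incubator. Read-out: TBARS and LDL fluorescence by gel permeation chromatography (0.1 M NaCl, 0.05 M Tris pH 7.4); expressed as % of control; duplicate or more.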

Oryctolagus cuniculus [3] = organism: Oryctolagus cuniculus; assay: Inhibition of LDL oxidation induced by cupric ions (CuSO4) at 10 uM expressed as % control.; assay type: functional; method in brief: as §2
Oryctolagus cuniculus [4] = organism: Oryctolagus cuniculus; assay: Inhibition of LDL oxidation induced by cupric ions (CuSO4) at 1 uM expressed as % control.; assay type: functional; method in brief: as §2
[5] = Inhibition of MCLA chemiluminescence generated by autoxidation of linoleic acid
Method in brief: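 Linoleic acid peroxyl radicals from autoxidation of 1 mM linoleic acid in 1-butanol with 10 μM MCLA, 10 min at 37 °C under air; quenching measured as change in MCLA chemiluminescence after compound addition; IC50 derived; duplicate or more.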

[6] = biological target: T1, Seed linoleate 13S-lipoxygenase-1 (Glycine max); assay: Inhibition of LDL oxidation induced by soybean lipoxygenase (SLO) at 0.5 uM expressed as % control.; assay type: functional; method in brief: as §2
Oryctolagus cuniculus [7] = assay: Distribution of compound into LDL lipoprotein fraction of WHHL Rabbit's plasma after oral administration; assay type: ADME, organism-based; conditions: in vivo; method in brief: as §1
Oryctolagus cuniculus [8] = assay: Distribution of compound into HDL lipoprotein fraction of WHHL Rabbit's plasma after oral administration; assay type: ADME, organism-based; conditions: in vivo; method in brief: as §1
Oryctolagus cuniculus [9] = assay: Distribution of compound into HDL lipoprotein fraction of WHHL Rabbit's plasma after oral administration; ND means not detected; assay type: ADME, organism-based; conditions: in vivo; method in brief: as §1

Row | Compound | VLDL (Oryctolagus cuniculus [1]) [µg/mg] | LDL oxidation remaining, % of control [2] [%] | LDL oxidation remaining, % of control (Oryctolagus cuniculus [3]) [%] | LDL oxidation remaining, % of control (Oryctolagus cuniculus [4]) [%] | IC50 [5] [µM] | LDL oxidation remaining, % of control [6] [%] | LDL (Oryctolagus cuniculus [7]) [µg/mg] | HDL (Oryctolagus cuniculus [8]) [µg/mg] | HDL (Oryctolagus cuniculus [9])
1 | CCCCCC1(CCCCC)Cc2c(cc(C(C)(C)C)c(O)c2C(C)(C)C)O1 [BO-653] | 119.25 | 4.6 | 42 | 96 | 4.6 | 60.9 | 28.6 | 2.98 | 
2 | CC(C)(C)c1cc2c(c(C(C)(C)C)c1O)CC1(CCCCCCC1)O2 |  | 9 | 22 | 92 | 9.4 | 97.2 |  |  | 
3 | CC(C)(C)c1cc2c(c(C(C)(C)C)c1O)CCO2 |  | 6.9 | 11 | 53 | 7.2 | 36 |  |  | 
4 | CCCCCCCC1(CCCCCCC)Cc2c(cc(C(C)(C)C)c(O)c2C(C)(C)C)O1 |  | 18.5 | 83 | 89 |  | 88.4 |  |  | 
5 | CC(C)(C)c1cc2c(c(C(C)(C)C)c1O)CC1(CCOCC1)O2 |  | 4.7 | 22 | 87 | 8.2 | 71.8 |  |  | 
6 | CCC1(CC)Cc2c(cc(C(C)(C)C)c(O)c2C(C)(C)C)O1 |  | 1.3 | 10 | 77 | 4.3 | 9.4 |  |  | 
7 | CC(C)CCC1(CCC(C)C)Cc2c(cc(C(C)(C)C)c(O)c2C(C)(C)C)O1 | 25.64 | 7.1 | 23 | 78 | 5.7 | 91.5 | 9.34 |  | Not detected
8 | CC(C)(C)c1cc2c(c(C(C)(C)C)c1O)CC(C(C)(C)C)O2 (stereo unspecified) | 27.69 | 1.8 | 11 | 74 | 8.4 | 99 | 5.08 |  | Not detected
9 | CC(C)(Sc1cc(C(C)(C)C)c(O)c(C(C)(C)C)c1)Sc1cc(C(C)(C)C)c(O)c(C(C)(C)C)c1 [PROBUCOL] | 5.48 | 14 | 28 | 87 | 165 | 73.9 | 2.57 | 0.44 | 
10 | CC(C)(C)c1cc2c(c(C(C)(C)C)c1O)CC1(CCCCCC1)O2 |  | 2.3 | 9 | 91 | 7.9 | 93.4 |  |  | 
11 | CC(C)(C)c1cc2c(c(C(C)(C)C)c1O)CC(Cc1ccccc1)(Cc1ccccc1)O2 |  | 3.6 | 11 | 93 | 10.6 | 63.5 |  |  | 
12 | CCCC1(CCC)Cc2c(cc(C(C)(C)C)c(O)c2C(C)(C)C)O1 |  | 0 | 13 | 87 | 4 | 33.3 |  |  | 
13 | CC1(C)Cc2c(cc(C(C)(C)C)c(O)c2C(C)(C)C)O1 |  | 1.8 | 10 | 56 | 6.7 | 39.8 |  |  | 
14 | CCCCC1(CCCC)Cc2c(cc(C(C)(C)C)c(O)c2C(C)(C)C)O1 | 57.07 | 0.5 | 12 | 82 | 7.9 | 51.5 | 11.04 | 3.22 | 
15 | CCCCCCCCC1(CCCCCCCC)Cc2c(cc(C(C)(C)C)c(O)c2C(C)(C)C)O1 | 1.16 | 11.3 | 72 | 85 | 5.6 | 89.8 | 0.36 |  | Not detected
16 | CC(C)(C)c1cc2c(c(C(C)(C)C)c1O)CC1(CCCC1)O2 |  | 0.4 | 12 | 85 | 6.6 | 46.2 |  |  | 
17 | CCCCCCC1(CCCCCC)Cc2c(cc(C(C)(C)C)c(O)c2C(C)(C)C)O1 |  | 2.7 | 23 | 86 |  | 75.5 |  |  | 
18 | CC(C)(C)c1cc2c(c(C(C)(C)C)c1O)CC1(CCCCC1)O2 |  | 0 | 16 | 77 | 9.3 | 34.1 |  |  | 
